The text below walks through data of publication PMC2785155 (The Journal of Biological Chemistry, 2009).

Test [1] addresses T1, SufBC (Thermotoga maritima, UniProt Q9X188).
T1 sequence (Q9X188 1-246): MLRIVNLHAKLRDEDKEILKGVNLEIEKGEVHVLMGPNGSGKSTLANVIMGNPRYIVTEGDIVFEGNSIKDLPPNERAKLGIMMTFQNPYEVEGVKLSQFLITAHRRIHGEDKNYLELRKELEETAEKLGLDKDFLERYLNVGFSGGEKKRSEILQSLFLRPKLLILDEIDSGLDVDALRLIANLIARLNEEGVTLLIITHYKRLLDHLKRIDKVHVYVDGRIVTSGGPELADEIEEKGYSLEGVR
T1 sequence (Q9X189 1-464 partner): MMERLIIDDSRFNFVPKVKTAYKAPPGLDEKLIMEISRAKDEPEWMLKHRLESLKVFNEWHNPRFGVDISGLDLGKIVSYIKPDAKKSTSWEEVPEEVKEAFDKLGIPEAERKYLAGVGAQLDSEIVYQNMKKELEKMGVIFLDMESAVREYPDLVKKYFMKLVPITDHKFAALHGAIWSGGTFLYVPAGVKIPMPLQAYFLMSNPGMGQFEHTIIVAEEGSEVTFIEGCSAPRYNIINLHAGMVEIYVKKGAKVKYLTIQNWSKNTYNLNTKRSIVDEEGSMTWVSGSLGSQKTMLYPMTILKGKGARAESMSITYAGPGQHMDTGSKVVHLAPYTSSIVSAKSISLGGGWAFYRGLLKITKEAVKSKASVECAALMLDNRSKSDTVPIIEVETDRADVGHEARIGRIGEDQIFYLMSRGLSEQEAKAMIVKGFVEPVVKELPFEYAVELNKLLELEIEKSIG
Kind of test: stopped-flow ADP dissociation trapped by MDCC-ParM. The format is binding. Particulars: 50 mM Tris-HCl pH 7.5, 100 mM KCl, 5 mM MgCl2, 2 mM dithiothreitol, 20 °C. A digest of the protocol:
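SufBC (13 μM) was preincubated with 4 μM ADP in one stopped-flow syringe. It was rapidly mixed with 80 or 160 μM MDCC-ParM ADP sensor, which traps ADP released from SufBC. ADP dissociation was read from the change in MDCC fluorescence over time.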

The target of test [2] is T1, SufBC. Particulars: 50 mM Tris-HCl pH 7.5, 100 mM KCl, 5 mM MgCl2, 2 mM dithiothreitol, 20 °C.

On to `Nc1ncnc2c1ncn2[C@@H]1O[C@H](COP(=O)(O)OP(=O)(O)O)[C@@H](O)[C@H]1O` [ADP], for which the “rate constant (ADP dissociation)” value on SufBC [1] came out at 0.046 s⁻¹.
Consider `Nc1ncnc2c1ncn2[C@@H]1O[C@H](COP(=O)(O)OP(=O)(O)OP(=O)(O)O)[C@@H](O)[C@H]1O` [ATP], for which the “single-turnover stopped-flow, MDCC-PBP and MDCC-ParM sensors” value on SufBC [2] is “study ADP and Pi release during a single turnover of ATP hydrolysis by SufBC”.
